Source: ChEMBL document CHEMBL3046654, “Penoxsulam--structure-activity relationships of triazolopyrimidine sulfonamides” (Bioorg Med Chem, 2009)

Experiments:
Ipomoea hederacea = experiment: Post-emergence herbicidal activity against Ipomoea hederacea (ivy-leaved morning glory) compound treated as foliar application measured after 2 weeks; assay type: functional
In short: (§1)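 Greenhouse post-emergence foliar screen in 64 cm² pots. Seed treatments were used on some species to aid germination. Plants were grown 7–21 days at 23–29 °C day/22–28 °C night under a 15 h photoperiod. Sprayed at 2–12 cm height and the 1–4 true leaf stage.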

Veronica hederifolia = experiment: Post-emergence herbicidal activity against Veronica hederifolia compound treated as foliar application measured after 2 weeks; assay type: functional; in short: as §1
Abutilon theophrasti = experiment: Post-emergence herbicidal activity against Abutilon theophrasti (velvetleaf) compound treated as foliar application measured after 2 weeks; assay type: functional; in short: as §1
Amaranthus retroflexus = experiment: Post-emergence herbicidal activity against Amaranthus retroflexus compound treated as foliar application measured after 2 weeks; assay type: functional; in short: as §1
Ipomoea = experiment: Post-emergence herbicidal activity against Ipomoea spp. compound treated as foliar application measured after 2 weeks; assay type: functional; in short: as §1
Helianthus = experiment: Post-emergence herbicidal activity against Helianthus spp. compound treated as foliar application measured after 2 weeks; assay type: functional; in short: as §1
Chenopodium album = experiment: Post-emergence herbicidal activity against Chenopodium album compound treated as foliar application measured after 2 weeks; assay type: functional; in short: as §1
Datura stramonium = experiment: Post-emergence herbicidal activity against Datura stramonium compound treated as foliar application measured after 2 weeks; assay type: functional; in short: as §1
Xanthium strumarium = experiment: Post-emergence herbicidal activity against Xanthium strumarium (cocklebur) compound treated as foliar application measured after 2 weeks; assay type: functional; in short: as §1
Avena fatua = experiment: Post-emergence herbicidal activity against Avena fatua compound treated as foliar application measured after 2 weeks; assay type: functional; in short: as §1
Oryza sativa = experiment: Phytotoxicity against Oryza sativa (rice); assay type: organism-based; conditions: in vivo
Digitaria sanguinalis = experiment: Post-emergence herbicidal activity against Digitaria sanguinalis (hairy crabgrass) compound treated as foliar application measured after 2 weeks; assay type: functional; in short: as §1
Sorghum halepense = experiment: Post-emergence herbicidal activity against Sorghum halepense (Johnson grass) compound treated as foliar application measured after 2 weeks; assay type: functional; in short: as §1
Setaria faberi = experiment: Post-emergence herbicidal activity against Setaria faberi (Giant Foxtail) compound treated as foliar application measured after 2 weeks; assay type: functional; in short: as §1
Echinochloa crus-galli = experiment: Post-emergence herbicidal activity against Echinochloa crus-galli (barnyard grass) compound treated as foliar application measured after 2 weeks; assay type: functional; in short: as §1
Alopecurus = experiment: Post-emergence herbicidal activity against Alopecurus spp. compound treated as foliar application measured after 2 weeks; assay type: functional; in short: as §1
Fallopia convolvulus = experiment: Post-emergence herbicidal activity against Fallopia convolvulus compound treated as foliar application measured after 2 weeks; assay type: functional; in short: as §1
Stellaria media = experiment: Post-emergence herbicidal activity against Stellaria media compound treated as foliar application measured after 2 weeks; assay type: functional; in short: as §1
[1] = Inhibition of acetolactatae synthase; conditions: read-out: I50
In short: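 Barley ALS: etiolated shoots of 5–6 d old Hector Spring barley homogenized at 0–4 °C in 20 mM HEPES pH 7.2, 1 mM EDTA, 5 mM DTT, then 33% (NH4)2SO4 cut. Reaction: 20 mM HEPES pH 7.2, 5 mM MgCl2, 0.25 mM TPP, FAD, 22.5 mM pyruvate, 0.7% DMSO final, 37 °C, 30 min. Acid decarboxylation to acetoin, then creatine/1-naphthol colour read at 530 nm. Reported as I50 (nM).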

| SMILES | GR80 (Ipomoea hederacea) [ppm] | GR80 (Veronica hederifolia) [ppm] | GR80 (Abutilon theophrasti) [ppm] | GR80 (Amaranthus retroflexus) [ppm] | GR80 (Ipomoea) [ppm] | GR80 (Helianthus) [ppm] | GR80 (Chenopodium album) [ppm] | GR80 (Datura stramonium) [ppm] | GR80 (Xanthium strumarium) [ppm] | GR80 (Avena fatua) [ppm] | GR20 (Oryza sativa) [ppm] | GR80 (Digitaria sanguinalis) [ppm] | GR80 (Sorghum halepense) [ppm] | GR80 (Setaria faberi) [ppm] | GR80 (Echinochloa crus-galli) [ppm] | GR80 (Alopecurus) [ppm] | GR80 (Fallopia convolvulus) [ppm] | GR80 (Stellaria media) [ppm] | IC50 [1] [nM] |
| --- | --- | --- | --- | --- | --- | --- | --- | --- | --- | --- | --- | --- | --- | --- | --- | --- | --- | --- | --- |
| COc1cnc(OC)n2nc(NS(=O)(=O)c3c(OCCCF)cccc3C(F)(F)F)nc12 | 15 | 15 | 15 | 15 | 15 | 15 | 15 | 15 | 15 | 250 | > 250 | 250 | 250 | 250 | 125 | 250 | 15 | 15 | – |
| COc1ncc(Cl)c2nc(NS(=O)(=O)c3c(Cl)cccc3Cl)nn12 | 1 | 1 | 1 | 1 | 1 | 1 | 1 | 1 | 1 | 4 | 4 | 4 | 4 | 4 | 4 | 4 | 1 | 1 | 0.6 |
| COc1ncc(F)c2nc(NS(=O)(=O)c3c(Cl)cccc3Cl)nn12 | 19 | 19 | 19 | 19 | 19 | 19 | 19 | 19 | 19 | >125 | > 125 | >125 | >125 | >125 | >125 | >125 | 19 | 19 | 12 |
| COc1ncc(C)c2nc(NS(=O)(=O)c3c(Cl)cccc3Cl)nn12 | <15 | <15 | <15 | <15 | <15 | <15 | <15 | <15 | <15 | 250 | 250 | 250 | 250 | 250 | 250 | 250 | <15 | <15 | 7 |
| CCOc1cnc(OC)n2nc(NS(=O)(=O)c3c(Cl)cccc3Cl)nc12 | 216 | 216 | 216 | 216 | 216 | 216 | 216 | 216 | 216 | 250 | 250 | 250 | 250 | 250 | 250 | 250 | 216 | 216 | 2 |
| COc1nc(F)cc2nc(NS(=O)(=O)c3c(Cl)cccc3Cl)nn12 | 62 | 62 | 62 | 62 | 62 | 62 | 62 | 62 | 62 | 8 | 8 | 8 | 8 | 8 | 8 | 8 | 62 | 62 | 27 |
| COc1cc2nc(NS(=O)(=O)c3c(Cl)cccc3Cl)nn2c(OC)n1 | >1000 | >1000 | >1000 | >1000 | >1000 | >1000 | >1000 | >1000 | >1000 | >1000 | > 1000 | >1000 | >1000 | >1000 | >1000 | >1000 | >1000 | >1000 | 195 |
| COc1ccccc1S(=O)(=O)Nc1nc2c(OC)cnc(OC)n2n1 | 1 | 1 | 1 | 1 | 1 | 1 | 1 | 1 | 1 | 1 | < 1 | 1 | 1 | 1 | 2 | 1 | 1 | 1 | – |
| COc1cnc(OC)n2nc(NS(=O)(=O)c3ccccc3C(F)(F)F)nc12 | 13 | 13 | 13 | 13 | 13 | 13 | 13 | 13 | 13 | 435 | < 1 | 435 | 435 | 435 | 250 | 435 | 13 | 13 | – |
| COc1cnc(OC)n2nc(NS(=O)(=O)c3cc(Cl)ccc3Cl)nc12 | 19 | 19 | 19 | 19 | 19 | 19 | 19 | 19 | 19 | >1000 | < 2 | >1000 | >1000 | >1000 | 1000 | >1000 | 19 | 19 | – |
| COc1cnc(OC)n2nc(NS(=O)(=O)c3cc(Cl)cc(Cl)c3)nc12 | 126 | 126 | 126 | 126 | 126 | 126 | 126 | 126 | 126 | >1000 | 62 | >1000 | >1000 | >1000 | >1000 | >1000 | 126 | 126 | – |
| COc1cccc(OC)c1S(=O)(=O)Nc1nc2c(OC)cnc(OC)n2n1 | 0.5 | 0.5 | 0.5 | 0.5 | 0.5 | 0.5 | 0.5 | 0.5 | 0.5 | <0.1 | < 0.5 | <0.1 | <0.1 | <0.1 | <0.5 | <0.1 | 0.5 | 0.5 | – |
| COc1cccc(C(F)(F)F)c1S(=O)(=O)Nc1nc2c(OC)cnc(OC)n2n1 | <0.2 | <0.2 | <0.2 | <0.2 | <0.2 | <0.2 | <0.2 | <0.2 | <0.2 | 1 | 2 | 1 | 1 | 1 | 1 | 1 | <0.2 | <0.2 | – |
